Reference: ChEMBL document CHEMBL2150886, “Synthesis of [3β-acetoxy-urs-12-en-28-oyl]-1-monoglyceride and investigation on its anti tumor effects against BGC-823” (Bioorg Med Chem, 2011)

Legend:
HT-29 = test: Cytotoxicity against human HT-29 cells incubated for 48 hrs by MTT assay; assay type: functional, cell-based; conditions: HT-29, 48 h
Outline: (§1)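 Cells were grown in RPMI-1640 with 10% heat-inactivated FCS at 37 °C under 5% CO₂, seeded at 5 × 10³ per well and left 24 h. Compounds in DMSO were diluted in medium to 0.5% final DMSO; controls received 0.5% DMSO. Exposure was 24–72 h, followed by MTT for 4 h, formazan dissolved in DMSO, and A570. Six wells per sample; IC₅₀ taken at 50% inhibition; ≥3 repeats.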

HepG2 = test: Cytotoxicity against human HepG2 cells incubated for 48 hrs by MTT assay; assay type: functional, cell-based; conditions: HepG2, 48 h; outline: as §1
BGC-823 [1] = test: Cytotoxicity against human BGC823 cells by MTT assay; assay type: functional, cell-based; outline: as §1
[2] = Cytotoxicity against human GES-1 cells incubated for 48 hrs by MTT assay; assay type: cell-based; conditions: GES1, 48 h; outline: as §1
Mus musculus [3] = test: Toxicity in human BGC823 cells xenografted nude mouse assessed as body weight changes at 8 mg/kg, iv treated 4 times on day 1, 4, 7 and 10 post tumor implant (reference value: 20.54 +/- 1.45 grams); assay type: organism-based, BGC-823; parameters: dose 8 mg/kg, route intravenous; conditions: in vivo
Mus musculus [4] = test: Toxicity in human BGC823 cells xenografted nude mouse assessed as body weight changes at 8 mg/kg, iv treated 5 times on day 1, 4, 7, 10 and day 13 post tumor implant (reference value: 20.21 +/- 1.83 grams); assay type: organism-based, BGC-823; parameters: dose 8 mg/kg, route intravenous; conditions: in vivo
Mus musculus [5] = test: Toxicity in human BGC823 cells xenografted nude mouse assessed as body weight changes at 8 mg/kg, iv treated […] on day 1, 4, 7, 10, 13 and day 16 post tumor implant (reference value: 20.12 +/- 1.52 grams); assay type: organism-based, BGC-823; parameters: dose 8 mg/kg, route intravenous; conditions: in vivo
BGC-823 [6] = test: Antitumor activity against human BGC823 cells xenografted in nude mouse assessed as reduction in tumor volume at 8 mg/kg, iv dosed 5 times; assay type: functional; parameters: scale not given: the % may be the effect or the level left
Outline: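 Male nude mice (5 weeks, 18–22 g) inoculated subcutaneously with 1 × 10⁷ BGC-823 cells. At about 200 mm³ tumours, animals were randomised into four groups of eight. Each received 0.2 mL iv by tail vein; controls got 0.9% saline. Tumour volume was measured daily as 0.5 × length × width²; tumours were weighed at the end. Values are mean ± SD, n = 8.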

Mus musculus [7] = test: Toxicity in human BGC823 cells xenografted nude mouse assessed as body weight changes at 8 mg/kg, iv treated on day 1 post tumor implant (reference value: 19.69 +/- 1.21 grams); assay type: organism-based, BGC-823; parameters: dose 8 mg/kg, route intravenous; conditions: in vivo
Mus musculus [8] = test: Toxicity in human BGC823 cells xenografted nude mouse assessed as body weight changes at 8 mg/kg, iv treated 2 times on day 1 and day 4 post tumor implant (reference value: 20.58 +/- 1.35 grams); assay type: organism-based, BGC-823; parameters: dose 8 mg/kg, route intravenous; conditions: in vivo
Mus musculus [9] = test: Toxicity in human BGC823 cells xenografted nude mouse assessed as body weight changes at 8 mg/kg, iv treated 3 times on day 1, day 4 and day 7 post tumor implant (reference value: 20.79 +/- 1.29 grams); assay type: organism-based, BGC-823; parameters: dose 8 mg/kg, route intravenous; conditions: in vivo

SMILES	IC50 (HT-29) [µM]	IC50 (HepG2) [µM]	IC50 (BGC-823 [1]) [µM]	IC50 [2] [µM]	Activity (Mus musculus [3]) [g]	Activity (Mus musculus [4]) [g]	Activity (Mus musculus [5]) [g]	Activity (BGC-823 [6]) [%]	Activity (Mus musculus [7]) [g]	Activity (Mus musculus [8]) [g]	Activity (Mus musculus [9]) [g]
CC(=O)O[C@H]1CC[C@]2(C)[C@H]3CC=C4[C@@H]5[C@@H](C)[C@H](C)CC[C@]5(C(=O)O)CC[C@@]4(C)[C@]3(C)CC[C@H]2C1(C)C [O-ACETYLURSOLIC ACID]	23.9	37.7	19.4	92.9	–	–	–	–	–	–	–
C[C@H]1[C@H](C)CC[C@]2(C(=O)OCC(O)CO)CC[C@]3(C)C(=CC[C@@H]4[C@@]5(C)CC[C@H](O)C(C)(C)[C@@H]5CC[C@]43C)[C@H]12 (some centres undefined)	–	44.2	20.5	154	–	–	–	–	–	–	–
CC(=O)O[C@H]1CC[C@]2(C)[C@H]3CC=C4[C@@H]5[C@@H](C)[C@H](C)CC[C@]5(C(=O)OCCO)CC[C@@]4(C)[C@]3(C)CC[C@H]2C1(C)C	23.6	29.8	17.2	137	–	–	–	–	–	–	–
C[C@H]1[C@H](C)CC[C@]2(C(=O)O)CC[C@]3(C)C(=CC[C@@H]4[C@@]5(C)CC[C@H](O)C(C)(C)[C@@H]5CC[C@]43C)[C@H]12 [URSOLIC ACID]	26.3	–	23	93.8	–	–	–	–	–	–	–
CC(=O)O[C@H]1C(=O)[C@@]2(C)[C@H]([C@H](OC(=O)c3ccccc3)[C@]3(O)C[C@H](OC(=O)[C@H](O)[C@@H](NC(=O)c4ccccc4)c4ccccc4)C(C)=C1C3(C)C)[C@]1(OC(C)=O)CO[C@@H]1C[C@@H]2O [PACLITAXEL]	< 10	–	33.1	106	20.13	20.17	20.25	15.2	18.76	19.72	19.7
